# According to PMC8408915 (Biochemistry, 2021):
# Molecular target: T1, KDAC8 (Homo sapiens, UniProt Q9BY41)
# T1 sequence (Q9BY41 1-377): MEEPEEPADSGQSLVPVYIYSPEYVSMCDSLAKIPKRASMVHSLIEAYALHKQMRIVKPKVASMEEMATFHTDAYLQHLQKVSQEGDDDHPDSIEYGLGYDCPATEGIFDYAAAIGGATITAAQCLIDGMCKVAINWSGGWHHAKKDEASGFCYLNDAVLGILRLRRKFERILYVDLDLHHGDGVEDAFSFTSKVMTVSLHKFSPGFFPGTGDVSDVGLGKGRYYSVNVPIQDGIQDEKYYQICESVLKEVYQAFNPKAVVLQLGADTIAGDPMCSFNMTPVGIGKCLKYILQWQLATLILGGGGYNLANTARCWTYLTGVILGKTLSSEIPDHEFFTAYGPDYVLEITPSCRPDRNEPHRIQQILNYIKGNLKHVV
# Test: KDAC8 endpoint in vitro deacetylation activity assay
# Assay type: biochemical
# Conditions: low ionic strength buffer; 200 nM KDAC8, 100 μM peptide, 25 °C, 15-60 min; average of n≥3; limit of reliable detection 0.0004 s^−1
# Outline: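 KDAC8 carried a C-terminal His6 tag. It was expressed in ExpiSf9 cells after bacmid transfection (28 °C, 5 days, then 2 days of suspension amplification) and purified on cobalt (TALON) affinity resin. Peptides were N-terminally acetylated and C-terminally amidated. Buffer was 30 mM potassium phosphate pH 7.6 with 5% glycerol and no KCl. Product was detected with fluorescamine, and endpoint activity was averaged.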
row,Substance,Specific activity of KDAC8 with biologically relevant putative KDAC substrates
1,APRK^acQLA,0.00163 ± 0.00014 s^−1
2,EIGK^acTLA,- (- indicates no activity above the limit of reliable detection (0.0004 s^−1).)
3,QTAK^acDAG,- (- indicates no activity above the limit of reliable detection (0.0004 s^−1).)
4,LSGK^acGNP,- (- indicates no activity above the limit of reliable detection (0.0004 s^−1).)
5,PEAK^acSLL,- (- indicates no activity above the limit of reliable detection (0.0004 s^−1).)
6,LGGK^acQRA,- (- indicates no activity above the limit of reliable detection (0.0004 s^−1).)
7,GALK^acAPS,- (- indicates no activity above the limit of reliable detection (0.0004 s^−1).)
8,GVGK^acYIN,0.0007 ± 0.0004 s^−1
9,ITGK^acPSG,- (- indicates no activity above the limit of reliable detection (0.0004 s^−1).)
10,GTAK^acSVT,- (- indicates no activity above the limit of reliable detection (0.0004 s^−1).)
11,SVRK^acGIM,0.0036 ± 0.0008 s^−1
12,SHLK^acAHL,- (- indicates no activity above the limit of reliable detection (0.0004 s^−1).)
13,AARK^acSAP,0.0026 ± 0.0002 s^−1
14,EVGK^acLLN,- (- indicates no activity above the limit of reliable detection (0.0004 s^−1).)
15,TGGK^acAPR,- (- indicates no activity above the limit of reliable detection (0.0004 s^−1).)
